Bioassay records deposited in PubChem BioAssay by several laboratories.
PKD1 inh: inhibitors of human PKD1 kinase, biochemical, fluorescence polarization | PKD1 kinase fluorescence polarization assay | inhibition, % (test concentration not listed) | actives 0.056% (n = 200,000) | AID 797, 2007; in the data active = inhibition above about 50%
Ins promoter up: insulin promoter activators in MIN6 cells, imaging, high-content screening, mouse beta cells; z-score at 5 µM; actives 0.3% (n = 190,000); MIN6 insulin promoter-GFP reporter; hits give high values;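 active = z-score above 3 at 5 µM with at least 500 cells counted in the well; inconclusive = wells under 500 cells, flagged as cytotoxic or low count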
INS promoter inh: inhibitors of insulin promoter-driven GFP, primary screen, imaging, TRM-6 cells, eGFP reporter, cell count. AID 1273, 2008. inhibition, % at 2 µM. actives 0.9% (n = 130,000). reporter expression induced with tamoxifen;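 active = inhibition above the mean plus 3 SD, with well images judged a real hit on visual review, cut at about 60% in these data, passing the limit was not always enough; inconclusive = inhibition over the cutoff but images rejected on review; inactive = inhibition not above the cutoff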
RBBP9 inh: human RBBP9 inhibitors, primary screen, biochemical, fluorescence polarization, FP-Rh probe, HTS; Serine hydrolase RBBP9 (Homo sapiens), O75884; recombinant RBBP9; inhibition, % at 7.94 µM; actives 0.2% (n = 220,000); AID 1515, 2009;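 active = inhibition above the campaign mean of all tested compounds plus 3 SD, cut at about 14% in these data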;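 note: plate controls were DMSO wells with RBBP9 for no effect and wells lacking RBBP9 protein for full effect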
Target sequence (O75884 whole entry, looked up): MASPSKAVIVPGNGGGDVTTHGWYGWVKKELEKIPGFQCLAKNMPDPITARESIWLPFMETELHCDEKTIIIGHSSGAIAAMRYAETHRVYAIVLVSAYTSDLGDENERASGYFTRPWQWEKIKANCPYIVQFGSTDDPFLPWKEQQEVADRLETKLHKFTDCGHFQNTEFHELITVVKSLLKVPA
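Test system: recombinant human RBBP9; Timing: 30 min then 45 min, 25 °C; Detection: fluorescence polarization; Control set: RBBP9 with DMSO as uninhibited control, no-protein wells as full inhibition; Compound dosing: one concentration, 7.94 µM nominal, 0.794% DMSO; Probe or stimulus: FP-Rh activity-based probe, 375 nM before mixing.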
Arbovirus anti: antivirals against arbovirus infection, primary screen, cell-based, full library, 10K replicate subset; arbovirus infection cell-based antiviral screen; inhibition, % at 10 µM; actives 0.37% (n = 200,000); AID 1251, 2008; in the data active = inhibition above about 30%
Autophagy HCS: autophagy modulators in MEF cells, primary screen, imaging, high-content, MEF GFP-LC3; MEF GFP-LC3 puncta imaging; test concentration mostly 10 µM; calls only at 10 µM (by protocol); actives 0.98% (n = 190,000); AID 463193, 2010;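 active = percentage of spot-positive cells more than 3 SD above its plate mean, without a fluorescence outlier flag or 80% toxicity; inconclusive = no clear call, values can overlap the other calls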;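 note: spot-positive cell cutoff set from DMSO-treated cells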
An asterisk follows results filed as active; i = inactive; ? = inconclusive; nt = not tested or not shown; + = active, no number. The list is not random: actives were taken first. Their share in the collection is about 2.1%.

SMILES | PKD1 inh | Ins promoter up | INS promoter inh | RBBP9 inh | Arbovirus anti | Autophagy HCS
NC(=O)COc1ccc(Cc2ncc(C(F)(F)F)cc2Cl)cc1 | 2.8 | -0.72 | 30.2 | 4.7 | -0.8 | i
O=C(c1ccccc1)N1CCN2C(=O)c3ccccc3C12c1ccc(Cl)cc1 (stereo not given) | -5.8 | -1.13 | -71.4 | 2.4 | -21.8 | +
O=C(NC1CCCC1)C1c2ccccc2C(=O)N1CCCN1CCOCC1 (stereo not given) | -7.7 | -0.07 | 60.0* | -5.7 | 4.5 | i
CCCC(=O)Nc1cc2c(cc1C(C)=O)OCCO2 | -5.8 | -0.53 | nt | 2.2 | -0.2 | i
COc1ccccc1NC(=O)COC(=O)c1ccccc1OCC(=O)Nc1ccc(SC(F)F)cc1 | -2.1 | -0.33 | nt | 1.9 | -8.5 | i
COc1ccc(Br)cc1CNC(=O)C1CCN(C(=O)N(C)C)CC1 | -4.7 | nt | 21.4 | 4.3 | -0.7 | i
CC(=O)c1ccc(Nc2nc(=O)c3cccnc3s2)cc1 | 4.1 | 0.24 | 79.3* | -1.9 | -11.2 | i
CCN(CC)CCCNc1nc(C)cc(COC)c1C#N | -3.1 | 0.68 | nt | -3.3 | 5.4 | i
Cc1ccc2[nH]c3c(NCCCN4CCCC4=O)ncnc3c2c1 | 6.3 | -0.19 | 54.5 | -9.4 | 17.5 | i
COc1ccc(-c2cc(OC)c3ccccc3n2)cc1 | -2.7 | 0.18 | 30.8 | -7.2 | -0.2 | i
Cn1c(-c2c(N)n(-c3ccccc3)c3nc4ccccc4nc23)nc2ccccc21 | -4.3 | 0.08 | 3.2 | -6.5 | 64.1* | +
COc1cccc(N=Nc2c(N)[nH]n3c(=O)c4c(nc23)CCCC4)c1 | -5.5 | 0.13 | nt | 8.7 | -15.7 | +
CC(=O)N1CCN(c2ccccc2NC(=O)c2ccc(-c3cccc([N+](=O)[O-])c3)o2)CC1 | -6.2 | -0.64 | nt | 5.4 | -1.1 | i
COc1ccccc1OCCOCCn1cnc2ccccc2c1=O | -3.6 | 1.36 | -26.0 | -3.1 | -3.8 | i
O[C@@H]1COC(Nc2ccc(N=Nc3ccccc3)cc2)C[C@@H]1O (stereo not given in full) | nt | -0.53 | nt | -2.3 | nt | nt
COc1ccccc1/C=C/C(=C1/C(=O)N(c2ccccc2)N=C1C)c1ccc(C)cc1 | -9.0 | -0.02 | 71.4* | -2.8 | 0.6 | i
COCCOC(=O)c1[nH]c2c(c1C)C(=O)CC(c1ccccc1)C2 (stereo not given) | -5.2 | 0.06 | -87.0 | -9.6 | -19.6 | +
CN(c1ccc(C(=O)NCc2ccc3c(c2)OCO3)cc1)S(=O)(=O)c1ccccc1 | 5.9 | -0.12 | 7.1 | -6.5 | -11.7 | i
N#Cc1c(C(F)(F)F)cc(-c2ccc(Cl)cc2)[nH]c1=O | -6.7 | 0.45 | nt | 1.7 | 42.5* | i
CC(OC(=O)c1oc2ccccc2c1COc1ccccc1)C(=O)NC(N)=O (stereo not given) | 4.2 | 0.46 | nt | -0.1 | 3.6 | +
COc1ccc2[nH]c3c(NCCN4CCCCC4)ncnc3c2c1 | -14.8 | -0.94 | 81.2* | -5.5 | 9.9 | i
CCOC1=C/C(=C/c2c(N)n3nc(-c4ccccc4)sc3nc2=O)C=CC1=O | 4.0 | nt | 30.0 | -16.2 | 33.3* | i
Cc1ccc2cc(C#N)c(SCc3nnc(-c4ccccc4[N+](=O)[O-])o3)nc2c1 | -18.6 | -0.06 | -237.0 | -2.1 | -16.9 | +
CCOC(=O)c1sc2nc(CSc3ccccc3)nc(N3CCCN(C)CC3)c2c1C | -6.6 | -2.77 | -135.7 | -5.0 | -33.5 | +
CN1c2ccsc2/C(=N/Nc2ccccc2)CS1(=O)=O | -3.5 | 1.33 | nt | -12.8 | -18.1 | +
SMILES | PKD1 inh | Ins promoter up | INS promoter inh | RBBP9 inh | Arbovirus anti | Autophagy HCS
NC1=C(c2ccc([N+](=O)[O-])cc2)C(=O)CO1 | 0.6 | 1.23 | -45.1 | 4.0 | 1.1 | i
CCc1ccc(-n2c(SCC(=O)Nc3cc(C)[nH]n3)nc3[nH]ncc3c2=O)cc1 | 5.2 | 0.63 | nt | -5.0 | 6.9 | i
CCOc1ccc2[nH]c(=O)c(C(c3nnnn3C3CCCCC3)N3CCN(C)CC3)cc2c1 (stereo not given) | 2.7 | 0.2 | -6.2 | -1.1 | 8.4 | +
CCCCC(CC)CNC(=O)CCS(=O)(=O)c1cccc2nsnc12 (stereo not given) | -0.1 | 0.24 | -68.8 | -12.3 | -2.7 | i
COc1ccc(OCCn2cc(/C(N)=N/O)c3ccccc32)cc1 | -0.8 | 3.09* | -28.6 | 5.8 | -14.2 | i
O=C(NCCSCc1ccccc1)c1ccccc1 | 1.3 | -0.01 | -36.5 | -9.7 | -3.9 | i
COC(=O)CSc1nc2cc(C)ccc2cc1C#N | -35.6 | -0.39 | ? | -5.4 | -0.8 | i
O=C1Nc2ccccc2N(O)N1c1ccc(Cl)cc1 | -6.2 | -0.03 | -10.5 | -14.9 | -0.4 | i
CC(=O)CCc1ccc(OCCCCN2CCC(Cc3ccccc3)CC2)cc1 | -4.1 | -0.67 | -35.0 | -7.3 | -2.2 | +
O=C(Oc1ccc2c(=O)c(Oc3ccc4ccccc4c3)coc2c1)c1cncc(Br)c1 | 0.3 | 0.08 | nt | -2.5 | 27.0 | i
COc1cc2cc(CN(CCO)S(=O)(=O)c3ccccc3Cl)c(=O)[nH]c2cc1OC | -15.0 | 0.75 | -11.1 | -7.9 | 5.0 | i
Nc1ccc(N2CCN(c3ccc(Cl)c(Cl)c3)CC2)cc1 | 1.5 | -0.01 | 43.3 | -4.4 | -35.0 | +
CCC(C)(NC(=O)CNC(C)=O)C(=O)NC1CCCCC1 (stereo not given) | 2.3 | -1.81 | 69.0* | -6.3 | 5.0 | i
Cc1cc(C2=NNC(=NC3CC3)SC2)c(C)n1Cc1ccco1 | 3.5 | -2.38 | nt | -0.3 | -5.1 | i
COc1cc(N2CCCC2)c(OC)cc1/C=C1/NC(=S)NC1=O | -22.0 | nt | -153.8 | 12.8 | -1.7 | +
CCCCc1nc2ccccc2c(NC(=O)CN(CC)CC)c1CCC | -3.7 | 0.03 | -68.8 | 10.3 | 12.1 | i
O=C(NCCN1CCOCC1)c1ccc2c(c1)N(Cc1ccccc1F)C(=O)c1ccccc1S2 | -5.9 | -0.32 | nt | -8.4 | -7.6 | +
NC(=O)C[n+]1cccc(/C=N/O)c1 | -2.9 | 0.23 | nt | -6.0 | 3.2 | i
Cc1cccc(-n2c(-c3ccco3)nc3nc4ccccc4nc32)c1 | -1.6 | -0.22 | -9.1 | 4.2 | 2.7 | i
COc1ccc2cc(C(=O)C3CCCN(C(=O)c4snnc4C)C3)ccc2c1 (stereo not given) | -1.5 | -1.27 | nt | -1.0 | -4.1 | i
Cc1nc(N2CCN(C)CC2)c2cc(-c3ccccc3)sc2n1 | 0.5 | -0.34 | 17.6 | -2.3 | -5.7 | i
Cn1cc(Cl)c(C(=O)N(Cc2ccccc2)c2ccccn2)n1 | nt | -0.35 | nt | nt | 3.9 | nt
Cc1ccc(CNC(=O)Cc2ccc(-n3c(=O)[nH]c4ccsc4c3=O)cc2)cc1 | 7.9 | -0.14 | 20.0 | -10.0 | -6.2 | i
OCCNCC(O)Cn1c2ccccc2c2ccccc21 (stereo not given) | -1.7 | 0.95 | -120.0 | -1.6 | -13.3 | +
CC1(C(=O)NCCN2CCOCC2)C=CCN1C(=O)c1ccccc1 (stereo not given) | -2.5 | 0.36 | 23.8 | -10.9 | 15.6 | +
Cc1ccccc1NC(=S)c1nc2ccccc2[nH]1 | -7.9 | -0.92 | 97.4* | -7.1 | -1.1 | i
